Screening data as filed in PubChem.
RGS4 inh – inhibitors of human RGS4; P49798; HEK293 M3R/RGS4 inducible, Fluo-4 calcium flux; active compounds read high; triggered by carbachol at its EC20; B-score at 10 µM; 0.45% of 310,000 active; AID 463165;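 active = B-score, a plate-corrected calcium signal, over three deviations above library mean, with baseline fluorescence within five deviations of library mean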;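 also: RGS4 expression induced by doxycycline in cells with stable M3 receptor; B-score is computed from the integrated fluorescence ratio over baseline after carbachol; higher B-score means a larger calcium signal and so more RGS4 inhibition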
Target sequence (P49798 whole entry, looked up): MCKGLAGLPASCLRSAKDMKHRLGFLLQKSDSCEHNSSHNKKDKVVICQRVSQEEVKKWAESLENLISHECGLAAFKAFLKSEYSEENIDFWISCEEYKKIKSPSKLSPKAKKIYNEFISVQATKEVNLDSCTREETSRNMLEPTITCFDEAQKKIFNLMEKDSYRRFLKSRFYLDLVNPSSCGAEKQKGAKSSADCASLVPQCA
MrgX1 allo act – allosterically activates human MrgX1 receptor signaling; Q96LB2; MrgX1-HEK293, Fluo-4 calcium flux, FDSS; active compounds read high; B-score at 10 µM; 0.63% of 310,000 active; AID 588675;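 active = plate-corrected calcium response at least 3 library SD above typical, normal starting fluorescence, not activating the receptor alone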;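 also: compound read alongside a low EC10 to EC30 dose of BAM8-22 agonist; peak minus trough fluorescence over baseline measured at the second addition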
Target sequence (Q96LB2 whole entry, looked up): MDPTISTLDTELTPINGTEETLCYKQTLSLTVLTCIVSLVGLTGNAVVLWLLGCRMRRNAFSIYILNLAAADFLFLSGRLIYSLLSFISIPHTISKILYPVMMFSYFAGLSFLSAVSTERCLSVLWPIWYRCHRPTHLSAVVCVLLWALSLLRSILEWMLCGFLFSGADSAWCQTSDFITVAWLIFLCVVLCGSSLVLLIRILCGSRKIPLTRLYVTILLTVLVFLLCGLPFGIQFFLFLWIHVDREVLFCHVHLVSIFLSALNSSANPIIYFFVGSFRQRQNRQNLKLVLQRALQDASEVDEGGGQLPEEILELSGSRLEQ
RGS4 act – RGS4 potentiation or activation; HEK293 M3R/inducible RGS4, carbachol calcium flux Fluo4; active compounds read low; B-score at 10 µM; 0.92% of 310,000 active; AID 463111;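 active = B-score of the integrated calcium signal more than 4 SD below the library mean, with starting fluorescence not abnormally high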;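 also: negative B-score means reduced calcium response which marks RGS4 activation or potentiation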
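System: HEK293 FlpIn-TREx cells, stable M3R, doxycycline-inducible RGS4. Timing: overnight RGS4 induction, 30 min dye load 37 °C, 20 min compound RT. Also added: carbachol, ECmax concentration. Measured by: Fluo4 fluorescence kinetic imaging of calcium. Evaluation: integrated calcium ratio converted to B score.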
MrgX1 antagonist – antagonists of human MrgX1 receptor; MRGX1-HEK293 calcium flux, Fluo-4, BAM8-22 antagonism; active compounds read low; Q96LB2; 1.3% of 310,000 active; B-score at 10 µM; AID 588676;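 active = calcium-response B-score plate-corrected more than 3 library SD below zero, starting fluorescence within 5 deviations, no agonist response on first addition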;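 also: peak minus trough fluorescence over baseline after final BAM8-22 challenge near maximal dose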
MrgX1 ag – agonists of human MrgX1 receptor. Q96LB2. MrgX1-HEK293 cells, Fluo-4 calcium fluorescence, agonist mode; active compounds read high. B-score at 10 µM. 0.44% of 310,000 active. AID 588627;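 active = calcium response B-score plate-corrected fluorescence ratio at least 3 library SD, with starting fluorescence B-score inside 5 SD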
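Material – MrgX1-expressing HEK293 cells · Input – 15,000 cells seeded per well · Dosing – compound as first of three additions · Times – overnight seeding, then 1 h dark dye loading · Measured by – kinetic Fluo-4 NW fluorescence of intracellular calcium · Read-out – B-scored fluorescence response ratio · Benchmarks – positive and negative control wells on each plate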
Lipid droplet – modulators of hepatic lipid droplet formation; AML12 mouse hepatocytes, oleate lipid droplets, BODIPY imaging; 0.4% of 240,000 active; inhibition, % at 6.5 µM;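 active = lipid droplet intensity inhibited by at least 50%, with more than 500 cells counted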
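Material – AML12 mouse liver cells · Also added – oleate loading, 100 µM · Compound dosing – 6.5 µM single-point dosing · Times – overnight treatment with compound plus oleate · Measured by – fluorescence imaging, 20x objective, two fields per well · Read-out – percent inhibition of filter-corrected integrated lipid droplet intensity per well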
MrgX1 ant reconf – human MrgX1 receptor antagonism, re-confirmation screen | shares compounds with MrgX1 antagonist | MrgX1-HEK293, BAM8-22 calcium flux, Fluo-4; active compounds read low | remaining BAM8-22 calcium response % of control (active compounds read low), % at 10 µM | 19% of 2,300 active | AID 602420;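 active = remaining agonist calcium response no higher than 100% minus 3 SD of agonist-only control wells, with starting fluorescence near control levels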;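 also: agonist BAM8-22 given at a near maximal EC90 to ECmax level; peak minus minimum fluorescence divided by baseline after agonist addition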
HEK293 Ca flux – activity in parental HEK293 cells lacking MrgX1; shares compounds with MrgX1 antagonist; Fluo-4 calcium fluorescence, FDSS; fluorescence ratio F(max-min)/F0 at 10 µM; 2% of 4,000 active; AID 624111;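 active = duplicate-averaged calcium fluorescence ratio at least three times the standard deviation of buffer wells, a nonspecific response in parental cells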
HEK293 Ca counter – MrgX1 allosteric activator counter-screen hit in parental HEK293 cells. parental HEK293 calcium flux, Fluo-4 fluorescence ratio; active compounds read high. AID 624114. fluorescence ratio F(max-min)/F0 at 10 µM. 0.4% of 4,000 active. shares compounds with MrgX1 antagonist;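 active = calcium fluorescence ratio, averaged over duplicates, at least 3 SD of the buffer-well ratio, meaning a nonspecific response in receptor-free cells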;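 also: untransfected parental HEK293 lacking MrgX1 used as counterscreen for MrgX1 allosteric activators; fluorescence change taken during the second addition on a kinetic imager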
HEK293 Ca cntr2 – activity in parental HEK293 cells lacking MrgX1 receptor; shares compounds with MrgX1 antagonist; Fluo-4 calcium fluorescence (FDSS); active compounds read high; fluorescence ratio F(max-min)/F0 at 10 µM; 8.7% of 4,000 active; AID 624115;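 active = calcium fluorescence ratio at least three times the spread of buffer wells, meaning a non-specific response in parental cells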
An asterisk follows results filed as active; i = inactive; · = not tested or not shown. In the library only some 3.8% were active in any assay of this set; here they are far more common.

SMILES	RGS4 inh	MrgX1 allo act	RGS4 act	MrgX1 antagonist	MrgX1 ag	Lipid droplet	MrgX1 ant reconf	HEK293 Ca flux	HEK293 Ca counter	HEK293 Ca cntr2
Cc1cc(=O)oc2c(C(=O)/C=C/c3ccccc3)c(O)ccc12	i	i	i	i	i	12	·	·	·	·
Cc1ccccc1OCC(=O)Nc1nnc(COc2ccccc2)s1	i	i	i	-8.2*	i	-5	i	i	i	i
CCC(=O)Nc1ccc(Br)cn1	i	i	i	-5.4*	i	4	i	i	i	i
O=C1CC(C(=O)Nc2nccs2)C(c2ccccc2)O1 (stereo not drawn)	i	i	i	-6.3*	i	·	i	i	i	i
O=C(COc1ccc2ccccc2c1Br)Nc1ncn[nH]1	i	i	i	-4.5*	i	·	i	i	i	i
Cc1cccc(N=CC=C2OC(C)(C)C(C)(C)O2)c1	i	i	i	i	i	0	·	·	·	·
COc1ccc(S(=O)(=O)N2CCCCC2)cc1C(=O)N1CCCC1	i	i	i	-5.6*	i	11	i	i	i	i
Cc1ccnc(SCC(=O)c2ccc([N+](=O)[O-])cc2)n1	i	i	i	i	i	6	·	·	·	·
O=C(NCCc1ccccc1)C1CCN(S(=O)(=O)N2CCC3(CC2)OCCO3)CC1	i	i	i	-6*	i	-14	i	i	i	i
O=C(c1ccc2c(c1)OCO2)N1CCN(S(=O)(=O)c2ccc(Cl)cc2)CC1	i	i	i	-4.5*	i	-12	i	i	i	i
CCOC(=O)c1cnc(SC)nc1Oc1cccc(NS(=O)(=O)c2ccc(F)cc2)c1	i	i	i	-6.8*	i	·	i	i	i	i
NC(=O)CSc1nnc(COc2ccc3ccccc3c2)o1	i	i	i	i	i	-1	·	·	·	·
Cc1ccc(C)c(Oc2cc(NN3CCCCC3)c([N+](=O)[O-])cc2[N+](=O)[O-])c1	i	i	i	i	i	15	·	·	·	·
c1cncc(-c2nnc3n2N=C(c2cccs2)CS3)c1	i	i	i	-4.7*	i	-1	i	i	i	i
O=C(CSc1ccccn1)Nc1ccc(Br)cn1	i	i	i	-5.3*	i	6	i	i	i	i
Cc1cc(Br)ccc1NCc1ccccn1	i	i	i	-6*	i	·	i	i	i	i
COc1ccc(C(=O)N2CCOC2CNC(=O)C(=O)NCc2ccc(F)cc2)cc1 (stereo not drawn)	i	i	i	-5.1*	i	-7	i	i	i	i
O=C(CN1CCN(S(=O)(=O)c2ccccc2)CC1)Nc1ccc2c(c1)CCC2	i	i	i	i	i	10	·	·	·	·
O=C(NCCCn1ccnc1)C(=O)c1c[nH]c2ccccc12	i	i	i	i	i	0	·	·	·	·
O=C(NCCC1CCCCN1S(=O)(=O)c1ccc(F)cc1)C(=O)NCC1CCCO1 (stereo not drawn)	i	i	i	-6*	i	·	i	i	i	i
CCC(CO)NS(=O)(=O)c1cc(-c2nn(C)c(=O)c3ccccc23)ccc1C (stereo not drawn)	i	i	i	i	i	3	·	·	·	·
CCS(=O)(=O)c1ccc(C(=O)Nc2ccccc2OC)c(Cl)c1Cl	i	i	i	i	i	-10	·	·	·	·
CC(C)(C)N1CC(C(=O)Nc2ccc(S(N)(=O)=O)cc2)CC1=O (stereo not drawn)	i	i	i	-4.9*	i	-2	i	i	i	i
CN(C(=O)c1cccc(Br)c1)C1CCS(=O)(=O)C1 (stereo not drawn)	i	i	i	-4.5*	i	·	i	i	i	i
N#Cc1c(N)nc(SCC(=O)NC2CCCCC2)c(C#N)c1-c1ccc(Cl)cc1	i	i	i	i	i	·	·	·	·	·
SMILES	RGS4 inh	MrgX1 allo act	RGS4 act	MrgX1 antagonist	MrgX1 ag	Lipid droplet	MrgX1 ant reconf	HEK293 Ca flux	HEK293 Ca counter	HEK293 Ca cntr2
O=C(CCSc1ccccc1)NC1CCCC1	i	i	i	-8.8*	i	7	i	i	i	i
Cn1cccc1/C=C1\SC(=S)N(NC(=O)c2ccccc2O)C1=O	i	i	i	i	i	-20	·	·	·	·
COc1cccc2cc(C(=O)CS(=O)(=O)c3ccc(C(C)(C)C)cc3)c(=O)oc12	i	i	i	i	i	11	·	·	·	·
CC(=O)N(c1nc(CCl)cs1)c1cccc(C)c1C	i	i	i	i	i	16	·	·	·	·
COc1ccc(OCCCC(=O)Nc2cc([N+](=O)[O-])ccc2C)cc1	i	i	i	i	i	·	·	·	·	·
CC(C)c1ccc(-c2nc(N3CCCC3)nc3n[nH]c(N)c23)cc1	i	i	i	-5.4*	i	40	i	i	i	i
CCCN(CC(=O)Nc1cc(Cl)ccc1Cl)C(=O)CN1C(=O)C2CCCCC2C1=O (stereo not drawn)	i	i	i	i	i	-6	·	·	·	·
O=C(Oc1ccc(Cl)c2cccnc12)N1CCCCC1	i	i	i	-5.5*	i	·	i	i	i	i
COc1cccc(O)c1CN1CCC(n2nccc2NC(=O)c2ccc3c(c2)OCO3)CC1	i	i	i	i	i	23	·	·	·	·
c1ccc(CN2CCN(c3cnc4ccccc4n3)CC2)cc1	i	i	i	-8.8*	i	·	i	i	i	i
CC(C)c1ccc(NC(=O)C2CC(=O)N(C(C)C)C2)cc1 (stereo not drawn)	i	i	i	-9*	i	-2	i	i	i	i
O=C(NCCC(=O)N1CCC2(CC1)NCCc1[nH]cnc12)c1cccc(Br)c1	i	i	i	i	i	9	·	·	·	·
